{"source": "ChEMBL document CHEMBL1128219", "about": "“In vitro antimalarial activity of chalcones and their derivatives” (J Med Chem, 1995)", "key": {"[1]": {"test_system": "Plasmodium falciparum", "experiment": "In vitro antimalarial activity against chloroquine-sensitive Plasmodium falciparum D6 (CDC/Sierra Leone I); call rule not given here", "assay_type": "functional, organism-based", "in_short": "(§1)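 Compound DMSO solution diluted 400-fold in RPMI 1640 containing 25 mM Hepes, 32 mM NaHCO3 and 10% human plasma, then 2-fold serial dilutions over 11 concentrations. Parasites exposed 48 h at 37 °C under 5% O2/5% CO2/90% N2, then [3H]hypoxanthine added for a further 18 h. DNA harvested onto glass filters and counted by scintillation. IC50 from logistic dose-response fit.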"}, "[2]": {"test_system": "Plasmodium falciparum", "experiment": "In vitro antimalarial activity against chloroquine-resistant Plasmodium falciparum CDC/Indochina III W2", "assay_type": "functional, organism-based", "in_short": "as §1"}, "[3]": {"experiment": "Ratio of IC50 of W2 strain to D6 strain.", "assay_type": "functional", "in_short": "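Resistance index is IC50 against chloroquine-resistant P. falciparum W2 (CDC/Indochina III) divided by IC50 against chloroquine-sensitive D6 (CDC/Sierra Leone I). Compounds dissolved in DMSO, diluted 400-fold into RPMI 1640 with 25 mM Hepes, 32 mM NaHCO3 and 10% human plasma, then 2-fold serially over 11 concentrations. Parasites were exposed for 48 h at 37 °C (5% O2, 5% CO2, 90% N2), then given [3H]hypoxanthine for 18 h. IC50 came from logistic fits.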"}, "[4]": {"test_system": "Plasmodium falciparum", "experiment": "In vitro antimalarial activity against chloroquine-sensitive Plasmodium falciparum D6 (CDC/Sierra Leone I); Not active", "assay_type": "functional, organism-based", "in_short": "as §1"}, "[5]": {"test_system": "Plasmodium falciparum", "experiment": "In vitro antimalarial activity against chloroquine-resistant Plasmodium falciparum CDC/Indochina III W2; Not active", "assay_type": "functional, organism-based", "in_short": "as §1"}, "[6]": {"experiment": "Compound was evaluated for the pKa value in water at 20 degrees Centigrade", "assay_type": "physicochemical"}, "[7]": {"test_system": "Plasmodium falciparum", "experiment": "In vitro antimalarial activity against chloroquine-sensitive Plasmodium falciparum CDC/Sierra Leone I D6; Not active", "assay_type": "functional, organism-based", "in_short": "as §1"}}, "data": [{"smiles": "COc1ccc(C(=O)/C=C/c2cc3ccccc3nc2Cl)cc1OC", "values": [{"measurement": "IC50", "setting": "[1]", "result": 720, "unit": "nM"}, {"measurement": "IC50", "setting": "[2]", "result": 510, "unit": "nM"}, {"measurement": "Resistance index", "setting": "[3]", "result": 0.7}]}, {"smiles": "COc1ccc(C(=O)/C=C/c2cc3ccccc3nc2Cl)c(OC)c1", "values": [{"measurement": "IC50", "setting": "[1]", "result": 1290, "unit": "nM"}, {"measurement": "IC50", "setting": "[2]", "result": 1000, "unit": "nM"}, {"measurement": "Resistance index", "setting": "[3]", "result": 0.8}]}, {"smiles": "COc1ccc(/C=C/C(=O)c2ccc(F)cc2F)c(OC)c1", "values": [{"measurement": "IC50", "setting": "[1]", "result": 19100, "unit": "nM"}, {"measurement": "IC50", "setting": "[2]", "result": 11100, "unit": "nM"}, {"measurement": "Resistance index", "setting": "[3]", "result": 0.6}]}, {"smiles": "COc1ccc(C(=O)/C(C)=C/c2ccc(Cl)cc2Cl)c(OC)c1", "values": [{"measurement": "IC50", "setting": "[1]", "result": 6260, "unit": "nM"}, {"measurement": "IC50", "setting": "[2]", "result": 2460, "unit": "nM"}, {"measurement": "Resistance index", "setting": "[3]", "result": 0.4}]}, {"smiles": "COc1ccc(C(=O)/C=C/c2ccc(Cl)cc2Cl)c(OC)c1", "values": [{"measurement": "IC50", "setting": "[1]", "result": 770, "unit": "nM"}, {"measurement": "IC50", "setting": "[2]", "result": 900, "unit": "nM"}, {"measurement": "Resistance index", "setting": "[3]", "result": 1.2}]}, {"smiles": "COc1ccc(C(=O)CCc2ccc(F)c(F)c2)c(OC)c1", "values": [{"measurement": "IC50", "setting": "[4]", "result": "Not Active"}, {"measurement": "IC50", "setting": "[5]", "result": "Not Active"}, {"measurement": "IC50", "setting": "[1]", "result": "> 16000", "unit": "nM"}, {"measurement": "IC50", "setting": "[2]", "result": "> 16000", "unit": "nM"}]}, {"smiles": "COc1ccc(/C=C/C(=O)c2ccc(Cl)cc2Cl)c(OC)c1", "values": [{"measurement": "IC50", "setting": "[1]", "result": 3400, "unit": "nM"}, {"measurement": "IC50", "setting": "[2]", "result": 3800, "unit": "nM"}, {"measurement": "Resistance index", "setting": "[3]", "result": 1.1}]}, {"smiles": "COc1ccc(C(=O)/C=C/c2ccc(F)cc2F)c(OC)c1", "values": [{"measurement": "IC50", "setting": "[1]", "result": 1950, "unit": "nM"}, {"measurement": "IC50", "setting": "[2]", "result": 1900, "unit": "nM"}, {"measurement": "Resistance index", "setting": "[3]", "result": 1}]}, {"smiles": "COc1ccc(C(=O)/C=C/c2ccc(F)c(F)c2)c(OC)c1", "values": [{"measurement": "IC50", "setting": "[1]", "result": 2100, "unit": "nM"}, {"measurement": "IC50", "setting": "[2]", "result": 2090, "unit": "nM"}, {"measurement": "Resistance index", "setting": "[3]", "result": 1}]}, {"smiles": "O=C(/C=C/c1cc2ccccc2nc1Cl)c1cccnc1", "values": [{"measurement": "IC50", "setting": "[1]", "result": 2530, "unit": "nM"}, {"measurement": "IC50", "setting": "[2]", "result": 710, "unit": "nM"}, {"measurement": "Resistance index", "setting": "[3]", "result": 0.3}]}, {"smiles": "O=C(/C=C/c1cc2ccccc2nc1Cl)c1ccc(F)cc1F", "values": [{"measurement": "IC50", "setting": "[1]", "result": 980, "unit": "nM"}, {"measurement": "IC50", "setting": "[2]", "result": 1000, "unit": "nM"}, {"measurement": "Resistance index", "setting": "[3]", "result": 1}]}, {"smiles": "COc1ccc(OC)c(C(=O)/C=C/c2cccc(Cl)c2Cl)c1", "values": [{"measurement": "IC50", "setting": "[1]", "result": 1100, "unit": "nM"}, {"measurement": "IC50", "setting": "[2]", "result": 920, "unit": "nM"}, {"measurement": "Resistance index", "setting": "[3]", "result": 0.8}]}, {"smiles": "COc1cccc(OC)c1C(=O)/C=C\\c1ccc(Cl)cc1", "values": [{"measurement": "IC50", "setting": "[1]", "result": 1240, "unit": "nM"}, {"measurement": "IC50", "setting": "[2]", "result": 770, "unit": "nM"}, {"measurement": "Resistance index", "setting": "[3]", "result": 0.6}]}, {"smiles": "COc1ccc(OC)c(C(=O)/C=C\\c2ccc(Cl)cc2Cl)c1", "values": [{"measurement": "IC50", "setting": "[1]", "result": 920, "unit": "nM"}, {"measurement": "IC50", "setting": "[2]", "result": 750, "unit": "nM"}, {"measurement": "Resistance index", "setting": "[3]", "result": 0.8}]}, {"smiles": "COc1ccc(C(=O)/C=C/c2ccc(C(F)(F)F)cc2)c(OC)c1", "values": [{"measurement": "IC50", "setting": "[1]", "result": 680, "unit": "nM"}, {"measurement": "IC50", "setting": "[2]", "result": 750, "unit": "nM"}, {"measurement": "Resistance index", "setting": "[3]", "result": 1.1}]}, {"smiles": "O=C(/C=C/c1ccc(Cl)cc1Cl)c1ccc(-n2ccnc2)cc1", "values": [{"measurement": "IC50", "setting": "[1]", "result": 900, "unit": "nM"}, {"measurement": "IC50", "setting": "[2]", "result": 1180, "unit": "nM"}, {"measurement": "Resistance index", "setting": "[3]", "result": 1.3}]}, {"smiles": "COc1ccc(/C=C(\\C)C(=O)c2ccc(Cl)cc2Cl)c(OC)c1", "values": [{"measurement": "IC50", "setting": "[4]", "result": "Not Active"}, {"measurement": "IC50", "setting": "[5]", "result": "Not Active"}, {"measurement": "IC50", "setting": "[1]", "result": "> 14000", "unit": "nM"}, {"measurement": "IC50", "setting": "[2]", "result": "> 14000", "unit": "nM"}]}, {"smiles": "c1ccc2cnccc2c1", "note": "[ISOQUINOLINE]", "values": [{"measurement": "pKa", "setting": "[6]", "result": 5.4}]}, {"smiles": "O=C(/C=C\\c1ccnc2ccccc12)c1ccc(Cl)c(Cl)c1", "values": [{"measurement": "IC50", "setting": "[1]", "result": 1690, "unit": "nM"}, {"measurement": "IC50", "setting": "[2]", "result": 800, "unit": "nM"}, {"measurement": "Resistance index", "setting": "[3]", "result": 0.5}]}, {"smiles": "COc1ccc(C(=O)CCc2ccc(Cl)cc2Cl)c(OC)c1", "values": [{"measurement": "IC50", "setting": "[5]", "result": "Not Active"}, {"measurement": "IC50", "setting": "[7]", "result": "Not Active"}, {"measurement": "IC50", "setting": "[1]", "result": "> 15000", "unit": "nM"}, {"measurement": "IC50", "setting": "[2]", "result": "> 15000", "unit": "nM"}]}, {"smiles": "O=C(/C=C\\c1ccnc2ccccc12)c1cc(Cl)ccc1Cl", "values": [{"measurement": "IC50", "setting": "[1]", "result": 190, "unit": "nM"}, {"measurement": "IC50", "setting": "[2]", "result": 230, "unit": "nM"}, {"measurement": "Resistance index", "setting": "[3]", "result": 1.2}]}, {"smiles": "COc1ccc(C(=O)/C=C/c2cccc(Cl)c2Cl)c(OC)c1", "values": [{"measurement": "IC50", "setting": "[1]", "result": 1290, "unit": "nM"}, {"measurement": "IC50", "setting": "[2]", "result": 1380, "unit": "nM"}, {"measurement": "Resistance index", "setting": "[3]", "result": 1.1}]}, {"smiles": "COc1ccc(C(=O)/C=C/c2cccc(Cl)c2Cl)cc1OC", "values": [{"measurement": "IC50", "setting": "[1]", "result": 1960, "unit": "nM"}, {"measurement": "IC50", "setting": "[2]", "result": 1140, "unit": "nM"}, {"measurement": "Resistance index", "setting": "[3]", "result": 0.6}]}, {"smiles": "COc1ccc(C(=O)/C=C\\c2ccc(Cl)cc2Cl)c(OC)c1OC", "values": [{"measurement": "IC50", "setting": "[1]", "result": 430, "unit": "nM"}, {"measurement": "IC50", "setting": "[2]", "result": 360, "unit": "nM"}, {"measurement": "Resistance index", "setting": "[3]", "result": 0.8}]}]}
